{"data": "Published values of several laboratories", "target": "Phosphatidylinositol 4-kinase beta (PI4KB, Homo sapiens, UniProt Q9UBF8)"}
{"SMILES": "Cc1nn(C)cc1-c1nc2c(N3CCN(Cc4ccc(Cl)cc4)CC3)c(Cl)cnc2[nH]1", "test": "binding, competition with immobilised ligand", "conditions": "1 µM", "endpoint": "remaining binding", "result": "100%"}
{"SMILES": "C#Cc1n[nH]c2c(-c3cn([C@@H](C)c4ccccc4)c(=O)[nH]c3=O)cc(F)cc12", "test": "enzyme activity, inhibitor", "conditions": "0.1 µM", "endpoint": "inhibition", "result": "-2.5%"}
{"SMILES": "Nc1ncc(-c2nc(N3CCOCC3)nc(N3CCOCC3)n2)c(C(F)F)n1", "test": "binding, competition with immobilised ligand", "conditions": "10 µM", "endpoint": "remaining binding", "result": "75%"}
{"SMILES": "Cn1cc(-c2cc(F)cc(N3CCn4c(cc5c4CCCC5)C3=O)c2CO)cc(Nc2ccc(N3CCN(C4COC4)CC3)cn2)c1=O", "test": "enzyme activity, inhibitor", "conditions": "0.1 µM", "endpoint": "inhibition", "result": "-3%"}
{"SMILES": "COc1ncccc1-c1cnn2ccc(N3CCN(C(=O)OC(C)C)CC3)nc12", "test": "binding, competition with immobilised ligand", "conditions": "1 µM", "endpoint": "remaining binding", "result": "100%"}
{"SMILES": "C#Cc1n[nH]c2c(-c3cn(C(C)c4ccccn4)c(=O)[nH]c3=O)cc(F)cc12 (centres unmarked)", "test": "enzyme activity, inhibitor", "conditions": "1 µM", "endpoint": "inhibition", "result": "-4.1%"}
{"SMILES": "Cn1cc(-c2cccc(N3CCc4c(sc5c4CC(C)(C)C5)C3=O)c2CO)cc(Nc2ccncn2)c1=O", "test": "enzyme activity, inhibitor", "conditions": "1 µM", "endpoint": "inhibition", "result": "-4%"}
{"SMILES": "Cn1cncc1[C@](O)(COc1ccc(C#N)cc1-c1ccc(OC(F)(F)F)cc1)c1ccc(C#N)cc1", "test": "cell-free assay, competition with immobilised ligand", "conditions": "1 µM", "endpoint": "remaining binding", "result": "94%"}
